According to ChEMBL document CHEMBL1131199, “Structure-activity of novel rhodacyanine dyes as antitumor agents” (J Med Chem, 1998):

Columns and labels:
[1] = The solubility in 0.9% saline was determined; type: ADME
[2] = The solubility in water was determined; type: ADME
CX-1 = assay: In vitro inhibition of growth of human carcinoma CX-1 cell line (clonogenic assay).; type: functional, cell-based
KB = assay: In vitro inhibition of growth of KB cells (cytotoxic assay).; type: functional, cell-based, Homo sapiens
[3] = Lethal dose when administered intraperitoneally; type: toxicity; details: mouse, ip
CV-1 [4] = assay: Compound was tested in vitro for inhibition of growth of cytotoxic CV-1 cell line; type: functional, cell-based, Homo sapiens; details: Chlorocebus aethiops
[5] = Lethal dose when administered intravenously; type: toxicity; details: mouse, iv
Mus musculus [6] = assay: In vivo ratio of median survival time of drug-treated to control, untreated tumor-bearing mice at a dose of 4 mg/kg for 5 days; type: functional
Summary of the method: (§1)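 Male Swiss nu/nu mice, about 5 weeks old, acclimated 1 week. LOX melanoma was first grown sc in nude mice, then made into a single-cell suspension with RBCs lysed by ammonium chloride. Each mouse got 2×10^6 LOX cells ip in PBS. From the next day, compound was given ip in 45% hydroxypropyl β-cyclodextrin in water. T/C is median survival of treated over untreated controls, as a percentage. Five mice per group.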

Mus musculus [7] = assay: In vivo ratio of median survival time of drug-treated to control, untreated tumor-bearing mice at a dose of 5 mg/kg for 3 days; type: functional
Mus musculus [8] = assay: In vivo ratio of median survival time of drug-treated to control, untreated tumor-bearing mice at a dose of 10 mg/kg for 5 days; type: functional
Mus musculus [9] = assay: In vivo ratio of median survival time of drug-treated to control, untreated tumor-bearing mice at a dose of 2 mg/kg for 5 days; type: functional
Mus musculus [10] = assay: In vivo ratio of median survival time of drug-treated to control, untreated tumor-bearing mice at a dose of 5 mg/kg for 5 days; type: functional
Mus musculus [11] = assay: In vivo ratio of median survival time of drug-treated to control, untreated tumor-bearing mice at a dose of 4 mg/kg for 7 days; type: functional
Mus musculus [12] = assay: Tumor inhibition (TI) ratio at a dose of 1 mg/kg for 4 day; type: functional
Mus musculus [13] = assay: In vivo ratio of median survival time of drug-treated to control, untreated tumor-bearing mice at a dose of 10 mg/kg for 1 day; type: functional
Mus musculus [14] = assay: Tumor inhibition (TI) ratio at a dose of 3 mg/kg for 4 day; type: functional
Summary of the method: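 BDF1 mice (male, inbred, 5-week-old, ~1 week acclimation) implanted sc with 5 × 10^5 CA755 cells; compound given iv in 0.9% saline (0.2 mL/20 g body weight), 3 mg/kg/day × 4. Tumors weighed at day 11; inhibition (%) = (A − B)/A × 100, A and B being mean control and treated tumor weights. Five mice per group; Bartlett's, Dunnett's, Scheffé's tests.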

CV-1 [15] = assay: The IC50 value for 50%inhibition of cells on clonogenic CV-1 […] cytotoxic cell lines.; type: functional, cell-based; details: Chlorocebus aethiops
Summary of the method: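 CV-1 cytotoxicity assay: cells seeded at 4×10^4 per 20 mm plate at 37 °C in 5% CO2. Next day, cells were exposed to varying compound concentrations for 1 week, stained with crystal violet, and viable cells counted.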

Mus musculus [16] = assay: In vivo ratio of median survival time of drug-treated to control, untreated tumor-bearing mice at a dose of 7 mg/kg for 5 days; type: functional; summary of the method: as §1
Mus musculus [17] = assay: In vivo ratio of median survival time of drug-treated to control, untreated tumor-bearing mice at a dose of 5 mg/kg for 4 day; type: functional

SMILES | LD50 [3] [mg/kg] | LD50 [5] [mg/kg] | IC50 (CX-1; Homo sapiens, CX-1) [nM] | IC50 (KB; Homo sapiens, KB) [nM] | also measured
CCn1c(=O)/c(=C2\Sc3ccccc3N2C)s/c1=C\c1cccc[n+]1CC.[I-] | – | – | – | – | solubility [1]: < 100 µg/mL; solubility [2]: 200 µg/mL; IC50 (CX-1; cx-1): 800 nM; IC50 (KB; kb): 46800 nM
CC(=O)[O-].CCn1c(=O)/c(=C2\Sc3ccccc3N2C)s/c1=C\c1scc(C)[n+]1CC | 30 | 20 | 110 | 950 | IC50 (CV-1 [4]): 23600 nM; T/C (Mus musculus [6]): >173%
CCn1c(=O)/c(=C/C=C2\Sc3ccc4ccccc4c3N2C)s/c1=C\c1scc(C)[n+]1CC | – | – | > 1800 | 2000 | –
CCn1c(=O)/c(=C2\Oc3ccccc3N2C)s/c1=C\c1cccc[n+]1CC | – | – | > 2400 | 3730 | –
CCn1c(=O)/c(=C/C=C2/N(C)c3ccccc3C2(C)C)s/c1=C\c1oc2c3ccccc3ccc2[n+]1CC.Cc1ccc(S(=O)(=O)[O-])cc1 | – | – | 10 | 270 | T/C (Mus musculus [7]): 94%
CC(=O)[O-].CCn1c(=O)/c(=C2\Sc3ccccc3N2C)s/c1=C\C1CCC[n+]2c1sc1ccccc12 (stereo unspecified) | 30 | 3 | 230 | 230 | IC50 (CV-1 [4]): 2900 nM; T/C (Mus musculus [6]): >208%
CCN1/C(=C/C=c2\s/c(=C\c3sc4ccc5ccccc5c4[n+]3CC)n(CC)c2=O)Sc2ccc3ccccc3c21.Cc1ccc(S(=O)(=O)[O-])cc1 | – | – | 40 | 210 | T/C (Mus musculus [8]): 126%
CC(=O)[O-].CCn1c(=O)/c(=C2\Sc3ccc4ccccc4c3N2C)s/c1=C\c1oc2c3ccccc3ccc2[n+]1CC | – | – | 680 | 80 | T/C (Mus musculus [9]): 120%
CC(=O)[O-].CCn1c(=O)/c(=C2\SCCN2C)s/c1=C\c1sc2ccc3ccccc3c2[n+]1CC | – | – | 160 | 250 | T/C (Mus musculus [6]): 106%
CC(=O)[O-].CCN1/C(=C/C=c2\s/c(=C\C3=[N+](CC)CCS3)n(CC)c2=O)C=Cc2ccccc21 | – | – | 160 | 910 | T/C (Mus musculus [8]): 143%
CC(=O)[O-].CCn1c(=O)/c(=C2\Sc3ccccc3N2C)s/c1=C\c1ccc2ccccc2[n+]1CC | 30 | 10 | 280 | 280 | T/C (Mus musculus [9]): 124%; IC50 (CV-1 [4]): 8700 nM
CC(=O)[O-].CCn1c(=O)/c(=C2\Sc3ccccc3N2C)s/c1=C\c1oc2ccccc2[n+]1CC | 10 | > 10 | 180 | 1130 | T/C (Mus musculus [10]): 140%; IC50 (CV-1 [4]): 14700 nM
CC(=O)[O-].CCn1c(=O)/c(=C2\Sc3ccccc3N2C)s/c1=C\c1sc2ccccc2[n+]1CC | 30 | 5 | 60 | 60 | T/C (Mus musculus [11]): 163%; TI (Mus musculus [12]): 59.4%; IC50 (CV-1 [4]): 1400 nM
CCN1C=CC=C/C1=C\C=c1/s/c(=C\c2sc3ccc4ccccc4c3[n+]2CC)n(CC)c1=O.[Cl-] | – | – | 80 | 770 | T/C (Mus musculus [6]): 122%
CCn1c(=O)/c(=C2\C=CC=CN2C)s/c1=C\c1sc2ccccc2[n+]1CC | – | – | 1760 | 2170 | –
CCCC[n+]1c(/C=c2\s/c(=C\C=C3/SCCN3CC)c(=O)n2CC)sc2c3ccccc3ccc21 | – | – | 30 | 460 | –
CCN1CCS/C1=C\C=c1/s/c(=C\c2sc3c4ccccc4ccc3[n+]2CC)n(CC)c1=O | – | – | 20 | 320 | –
CC(=O)[O-].CCN1C(C)=CS/C1=C\C=c1/s/c(=C\c2sc3ccccc3[n+]2CC)n(CC)c1=O | – | – | 60 | 250 | T/C (Mus musculus [13]): 138%
CC(=O)[O-].CCn1c(=O)/c(=C2\Sc3ccccc3N2C)s/c1=C\C1=[N+](CC)CCS1 | 40 | 15 | 1040 | 6220 | T/C (Mus musculus [9]): 133%; IC50 (CV-1 [4]): 13200 nM
CCN1CCS/C1=C\C=c1/s/c(=C\c2sc3c4ccccc4ccc3[n+]2CCO)n(CC)c1=O | – | – | 390 | – | –
CC(=O)[O-].CCn1c(=O)/c(=C2\Sc3ccccc3N2C)s/c1=C\c1cccc[n+]1CC | 50 | 20 | – | – | T/C (Mus musculus [10]): >310%; solubility [1]: > 5000 µg/mL; solubility [2]: > 5000 µg/mL; TI (Mus musculus [14]): 76.5%; IC50 (CX-1; cx-1): 1100 nM; IC50 (CV-1 [15]): 63200 nM; IC50 (KB; kb): 860 nM
CCN1CCS/C1=C\C=c1/s/c(=C\c2sc3c4ccccc4ccc3[n+]2CCC(=O)O)n(CC)c1=O | – | – | > 1500 | > 15000 | –
CCn1c(=O)/c(=C2\Sc3ccc4ccccc4c3N2C)s/c1=C\c1sc2c3ccccc3ccc2[n+]1CC.[Cl-] | – | – | 50 | 340 | T/C (Mus musculus [16]): 112%
CCn1c(=O)/c(=C2\Sc3ccccc3N2C)s/c1=C\c1cccc[n+]1CC.[Cl-] | 50 | 20 | – | – | solubility [1]: > 5000 µg/mL; solubility [2]: > 5000 µg/mL; TI (Mus musculus [14]): 75.5%; T/C (Mus musculus [17]): >344%; IC50 (KB; kb): 810 nM
CCN1CCS/C1=C\C=c1/s/c(=C\c2sc3c4ccccc4ccc3[n+]2C)n(CC)c1=O | – | – | 30 | 490 | –
